Results published in ChEMBL document CHEMBL3593206, “SAR Studies of Exosite-Binding Substrate-Selective Inhibitors of A Disintegrin And Metalloprotease 17 (ADAM17) and Application as Selective in Vitro Probes” (J Med Chem, 2015).
Blank lines part the entries; values can stand above or below the molecule they belong to.

Tests used:
[1] = target: T1, Disintegrin and metalloproteinase domain-containing protein 10 (Homo sapiens, UniProt O14672); test: Inhibition of ADAM10 (unknown origin) preincubated for 30 mins followed by substrate addition measured every 30 mins for 2 hrs by fluorescence assay
T1 sequence (O14672 whole entry): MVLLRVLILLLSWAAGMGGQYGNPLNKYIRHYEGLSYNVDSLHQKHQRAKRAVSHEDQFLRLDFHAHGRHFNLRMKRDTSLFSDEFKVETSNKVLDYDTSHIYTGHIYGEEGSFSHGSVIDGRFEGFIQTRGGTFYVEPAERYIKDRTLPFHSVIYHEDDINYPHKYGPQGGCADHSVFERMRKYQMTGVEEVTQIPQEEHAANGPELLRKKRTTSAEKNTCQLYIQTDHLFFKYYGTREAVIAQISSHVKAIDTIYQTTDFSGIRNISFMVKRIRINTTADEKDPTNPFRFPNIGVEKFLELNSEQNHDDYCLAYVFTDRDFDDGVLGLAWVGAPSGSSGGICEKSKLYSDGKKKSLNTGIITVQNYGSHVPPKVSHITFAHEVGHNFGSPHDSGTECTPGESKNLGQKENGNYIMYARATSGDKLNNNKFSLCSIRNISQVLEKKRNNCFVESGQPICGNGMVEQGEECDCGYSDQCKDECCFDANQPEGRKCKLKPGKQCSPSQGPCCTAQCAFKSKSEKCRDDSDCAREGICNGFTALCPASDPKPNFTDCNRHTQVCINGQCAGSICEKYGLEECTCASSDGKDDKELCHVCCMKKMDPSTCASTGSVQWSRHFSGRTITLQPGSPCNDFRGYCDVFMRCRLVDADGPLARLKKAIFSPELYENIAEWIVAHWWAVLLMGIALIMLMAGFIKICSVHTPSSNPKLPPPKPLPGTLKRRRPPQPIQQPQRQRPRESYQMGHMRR
Method in brief: (§1)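 Enzyme at 30 nM (3× solution) in 10 mM Hepes, 0.001% Brij-35, pH 7.5. Inhibitor series of 10 points, 1:3, from 300 μM, preincubated 30 min at RT. Glycosylated substrate added from a 30 μM 3× solution. Fluorescence (ex 360/em 460 nm) read every 30 min for 2 h. Inhibition taken from hydrolysis rates against substrate-only and substrate-plus-enzyme wells.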

[2] = target: T2, Disintegrin and metalloproteinase domain-containing protein 17 (Homo sapiens, UniProt P78536); test: Inhibition of ADAM17 (unknown origin) preincubated for 30 mins followed by substrate addition measured every 30 mins for 2 hrs by fluorescence assay; method in brief: as §1
[3] = target: T3, Matrix metalloproteinase-9 (Homo sapiens, UniProt P14780); test: Inhibition of MMP9 (unknown origin) using Mca-KLPGL-Dnp-AR as substrate at 100 uM preincubated for 30 mins followed by substrate addition measured after 1 hr by fluorescence assay relative to control
Method in brief: (§2)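 Inhibitor as 10-point 1:3 dilutions from 300 μM, 30 min at RT. Substrate added from a 30 μM 3× solution. Single fluorescence read (ex 324/em 393 nm) after 1 h at RT.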

[4] = target: T4, 72 kDa type IV collagenase (Homo sapiens, UniProt P08253); test: Inhibition of MMP2 (unknown origin) using Mca-KLPGL-Dnp-AR as substrate at 100 uM preincubated for 30 mins followed by substrate addition measured after 1 hr by fluorescence assay relative to control; method in brief: as §2
Target sequence in this assay (P08253 110-660 limits assumed): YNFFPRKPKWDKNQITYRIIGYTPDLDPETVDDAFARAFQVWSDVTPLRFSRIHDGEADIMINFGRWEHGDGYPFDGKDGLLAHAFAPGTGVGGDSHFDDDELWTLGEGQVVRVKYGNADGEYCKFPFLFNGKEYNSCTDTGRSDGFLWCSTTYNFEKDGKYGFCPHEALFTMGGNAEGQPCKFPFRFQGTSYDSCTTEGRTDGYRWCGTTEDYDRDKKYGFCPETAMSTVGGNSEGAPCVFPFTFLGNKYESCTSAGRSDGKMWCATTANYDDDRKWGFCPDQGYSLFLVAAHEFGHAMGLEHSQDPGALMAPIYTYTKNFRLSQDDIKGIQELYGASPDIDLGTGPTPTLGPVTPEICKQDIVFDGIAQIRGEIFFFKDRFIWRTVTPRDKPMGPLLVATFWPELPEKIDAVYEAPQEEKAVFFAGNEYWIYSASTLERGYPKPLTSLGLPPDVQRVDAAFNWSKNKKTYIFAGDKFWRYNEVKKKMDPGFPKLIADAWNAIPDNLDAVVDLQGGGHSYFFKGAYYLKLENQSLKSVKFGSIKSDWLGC

[5] = target: T2, Disintegrin and metalloproteinase domain-containing protein 17; test: Inhibition of ADAM17 in human A549 cells assessed as inhibition of PMA-stimulated heregulin shedding at 40 uM incubated for 1 hr followed by PMA stimulation measured after 1 hr; type: cell-based
Method in brief: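 Heregulin shedding in A549 cells, with all compounds tested at 40 μM.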

[6] = target: T2, Disintegrin and metalloproteinase domain-containing protein 17; test: Inhibition of ADAM17 (unknown origin) at 100 uM preincubated for 30 mins followed by substrate addition measured every 30 mins for 2 hrs by fluorescence assay relative to control; method in brief: as §1
[7] = target: T5, Matrix metalloproteinase-14 (Homo sapiens, UniProt P50281); test: Inhibition of MMP14 (unknown origin) using Mca-KLPGL-Dnp-AR as substrate at 100 uM preincubated for 30 mins followed by substrate addition measured after 1 hr by fluorescence assay relative to control
[8] = target: T6, Disintegrin and metalloproteinase domain-containing protein 10 (Homo sapiens) (UniProt O14672); test: Inhibition of ADAM10 (unknown origin) at 100 uM preincubated for 30 mins followed by substrate addition measured every 30 mins for 2 hrs by fluorescence assay relative to control; method in brief: as §1
T6 sequence (whole entry): T1 sequence (O14672 whole entry)

[9] = target: T2, Disintegrin and metalloproteinase domain-containing protein 17; test: Inhibition of ADAM17 in human A549 cells assessed as effect on PMA-stimulated TGFalpha shedding up to 100 uM preincubated for 1 hr followed by PMA stimulation measured after 1 hr by ELISA; type: cell-based
Method in brief: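 TGFα shedding from PMA-treated A549 cells tested up to 100 μM. Marimastat at 10 μM served as control, with a non-PMA-treated control included; soluble TGFα measured in the supernatant.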

[10] = target: T6, Disintegrin and metalloproteinase domain-containing protein 10 (Homo sapiens); test: Inhibition of ADAM10 in human A549 cells assessed as inhibition of betacellulin shedding at 40 uM after 1 hr by ELISA; type: cell-based
Method in brief: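 A549 cells were tested for betacellulin shedding at 40 μM, with Marimastat at 10 μM as control.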

Neutrophil collagenase [11] = target: T7, Neutrophil collagenase (Homo sapiens, UniProt P22894); test: Inhibition of MMP8 (unknown origin) using Mca-KLPGL-Dnp-AR as substrate at 100 uM preincubated for 30 mins followed by substrate addition measured after 1 hr by fluorescence assay relative to control; method in brief: as §2
Target sequence in this assay (P22894 101-467 limits assumed): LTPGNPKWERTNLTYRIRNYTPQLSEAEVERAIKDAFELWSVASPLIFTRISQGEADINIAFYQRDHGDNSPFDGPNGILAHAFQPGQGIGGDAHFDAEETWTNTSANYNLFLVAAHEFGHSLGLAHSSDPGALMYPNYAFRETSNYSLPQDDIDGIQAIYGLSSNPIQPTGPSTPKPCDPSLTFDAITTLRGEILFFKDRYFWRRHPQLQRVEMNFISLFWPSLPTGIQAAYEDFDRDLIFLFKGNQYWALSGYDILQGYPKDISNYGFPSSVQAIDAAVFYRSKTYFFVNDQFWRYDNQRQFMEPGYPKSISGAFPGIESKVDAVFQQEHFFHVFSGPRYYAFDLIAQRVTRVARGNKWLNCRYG

[12] = target: T2, Disintegrin and metalloproteinase domain-containing protein 17; test: Inhibition of ADAM17 in human THP1 cells assessed as inhibition of LPS-stimulated TNFalpha cleavage at 25 uM after 1 hr by AlphaScreen assay relative to control; type: cell-based; conditions: THP-1
Method in brief: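 THP-1 cells grown in RPMI 1640 with 10% FBS and 0.05 mM 2-mercaptoethanol; 3000 cells per well. Compound given in 3% DMSO for 1 h, then LPS added (1 μg/mL final) and cells incubated overnight at 37 °C. TNFα detected by AlphaScreen using anti-TNFα acceptor beads and streptavidin donor beads, each step 1 h in the dark at RT.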

Neutrophil collagenase [13] = target: T7, Neutrophil collagenase; test: Inhibition of MMP8 (unknown origin) using Mca-KLPGL-Dnp-AR as substrate preincubated for 30 mins followed by substrate addition measured after 1 hr by fluorescence assay; method in brief: as §2
Target sequence in this assay (P22894 whole entry, the tested form may be a part): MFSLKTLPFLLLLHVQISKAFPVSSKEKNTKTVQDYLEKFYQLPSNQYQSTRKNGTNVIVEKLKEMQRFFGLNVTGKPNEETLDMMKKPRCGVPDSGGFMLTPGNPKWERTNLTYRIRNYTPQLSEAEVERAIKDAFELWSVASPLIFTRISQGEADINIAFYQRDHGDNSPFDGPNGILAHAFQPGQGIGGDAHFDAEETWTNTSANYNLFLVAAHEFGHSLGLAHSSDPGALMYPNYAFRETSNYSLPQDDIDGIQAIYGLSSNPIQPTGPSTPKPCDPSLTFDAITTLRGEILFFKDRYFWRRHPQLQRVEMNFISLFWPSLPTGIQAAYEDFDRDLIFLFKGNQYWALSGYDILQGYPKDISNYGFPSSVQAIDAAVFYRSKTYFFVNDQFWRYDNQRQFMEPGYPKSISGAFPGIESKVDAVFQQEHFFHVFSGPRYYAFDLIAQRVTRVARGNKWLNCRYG

A549 = test: Cytotoxicity against human A549 cells assessed as inhibition of cell viability up to 33 uM after 72 hrs by CellTiter-Glo assay; type: cell-based; conditions: a549, 72 h
[14] = target: T5, Matrix metalloproteinase-14; test: Inhibition of MMP14 (unknown origin) using Mca-KLPGL-Dnp-AR as substrate preincubated for 30 mins followed by substrate addition measured after 1 hr by fluorescence assay; method in brief: as §2
[15] = target: T2, Disintegrin and metalloproteinase domain-containing protein 17; test: Inhibition of ADAM17 in HTSMC assessed as inhibition of LPS-stimulated IL-8 shedding at 10 uM preincubated for 30 mins followed by LPS challenge measured after 4 to 24 hrs by ELISA
Method in brief: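 HTSMCs stimulated with LPS for IL-8 release; compounds at 10 μM. Mean ± SEM, n = 3 from three independent experiments; one-way ANOVA with Dunnett post hoc test.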

HepG2 = test: Cytotoxicity against human HepG2 cells assessed as inhibition of cell viability up to 33 uM after 72 hrs by CellTiter-Glo assay; type: cell-based; conditions: hepg2, 72 h
[16] = target: T6, Disintegrin and metalloproteinase domain-containing protein 10 (Homo sapiens); test: Inhibition of ADAM10 in HTSMC assessed as inhibition of constitutive release of fractalkine/CX3CL1 at 10 uM preincubated for 30 mins measured after 4 to 24 hrs by ELISA
[17] = target: T4, 72 kDa type IV collagenase; test: Inhibition of MMP2 (unknown origin) using Mca-KLPGL-Dnp-AR as substrate preincubated for 30 mins followed by substrate addition measured after 1 hr by fluorescence assay; method in brief: as §2
Target sequence in this assay (P08253 whole entry, the tested form may be a part): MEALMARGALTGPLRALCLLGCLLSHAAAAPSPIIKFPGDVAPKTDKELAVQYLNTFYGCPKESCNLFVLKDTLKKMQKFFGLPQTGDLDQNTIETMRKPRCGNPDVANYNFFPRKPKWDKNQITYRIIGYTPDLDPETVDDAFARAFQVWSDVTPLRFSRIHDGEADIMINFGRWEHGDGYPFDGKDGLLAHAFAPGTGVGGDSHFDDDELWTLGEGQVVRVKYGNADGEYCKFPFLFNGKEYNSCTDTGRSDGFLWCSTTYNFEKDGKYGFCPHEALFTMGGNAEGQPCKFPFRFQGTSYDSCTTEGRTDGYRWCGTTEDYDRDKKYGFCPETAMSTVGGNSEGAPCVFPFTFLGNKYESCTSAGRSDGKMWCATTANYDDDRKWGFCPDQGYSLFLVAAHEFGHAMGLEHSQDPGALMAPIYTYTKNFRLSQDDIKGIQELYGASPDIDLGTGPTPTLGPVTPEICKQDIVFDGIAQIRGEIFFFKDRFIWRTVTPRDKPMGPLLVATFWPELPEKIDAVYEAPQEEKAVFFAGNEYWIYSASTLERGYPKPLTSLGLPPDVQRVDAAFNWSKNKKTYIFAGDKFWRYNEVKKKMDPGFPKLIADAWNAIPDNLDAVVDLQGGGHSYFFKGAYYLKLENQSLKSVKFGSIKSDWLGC

[18] = Cytotoxicity against CHOK1 cells assessed as inhibition of cell viability up to 33 uM after 72 hrs by CellTiter-Glo assay; type: cell-based, Cricetulus griseus; conditions: chinese hamster, cho-k1, 72 h
MDA-MB-231 = test: Cytotoxicity against human MDA-MB-231 cells assessed as inhibition of cell viability up to 33 uM after 72 hrs by CellTiter-Glo assay; type: cell-based; conditions: mda-mb-231, 72 h
[19] = target: T6, Disintegrin and metalloproteinase domain-containing protein 10 (Homo sapiens); test: Inhibition of ADAM10 in HTSMC assessed as inhibition of PMA-stimulated release of CXCL16 at 10 uM preincubated for 30 mins followed by PMA challenge measured after 4 to 24 hrs by ELISA
[20] = target: T3, Matrix metalloproteinase-9; test: Inhibition of MMP9 (unknown origin) using Mca-KLPGL-Dnp-AR as substrate preincubated for 30 mins followed by substrate addition measured after 1 hr by fluorescence assay; method in brief: as §2

T3 sequence (P14780 whole entry): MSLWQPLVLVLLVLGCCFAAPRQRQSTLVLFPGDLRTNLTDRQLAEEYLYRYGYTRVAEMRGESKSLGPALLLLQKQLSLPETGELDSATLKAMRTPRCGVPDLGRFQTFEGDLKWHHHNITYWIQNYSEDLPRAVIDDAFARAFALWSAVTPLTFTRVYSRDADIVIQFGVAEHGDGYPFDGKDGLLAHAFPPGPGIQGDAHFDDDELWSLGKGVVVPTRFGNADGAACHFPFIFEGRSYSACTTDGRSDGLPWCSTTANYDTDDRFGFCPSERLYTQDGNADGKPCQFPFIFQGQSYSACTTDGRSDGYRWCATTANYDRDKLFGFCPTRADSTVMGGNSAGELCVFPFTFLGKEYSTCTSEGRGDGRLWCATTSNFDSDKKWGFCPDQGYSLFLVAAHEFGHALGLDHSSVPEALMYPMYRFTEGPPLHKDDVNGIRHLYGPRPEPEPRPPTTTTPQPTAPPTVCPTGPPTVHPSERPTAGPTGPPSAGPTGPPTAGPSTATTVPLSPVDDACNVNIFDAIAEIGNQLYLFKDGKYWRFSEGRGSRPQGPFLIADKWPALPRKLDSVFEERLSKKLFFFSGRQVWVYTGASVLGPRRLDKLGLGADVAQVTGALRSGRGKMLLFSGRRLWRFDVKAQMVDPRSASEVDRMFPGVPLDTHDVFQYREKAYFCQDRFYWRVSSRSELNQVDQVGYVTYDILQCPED
T2 sequence (P78536 whole entry, the tested form may be a part): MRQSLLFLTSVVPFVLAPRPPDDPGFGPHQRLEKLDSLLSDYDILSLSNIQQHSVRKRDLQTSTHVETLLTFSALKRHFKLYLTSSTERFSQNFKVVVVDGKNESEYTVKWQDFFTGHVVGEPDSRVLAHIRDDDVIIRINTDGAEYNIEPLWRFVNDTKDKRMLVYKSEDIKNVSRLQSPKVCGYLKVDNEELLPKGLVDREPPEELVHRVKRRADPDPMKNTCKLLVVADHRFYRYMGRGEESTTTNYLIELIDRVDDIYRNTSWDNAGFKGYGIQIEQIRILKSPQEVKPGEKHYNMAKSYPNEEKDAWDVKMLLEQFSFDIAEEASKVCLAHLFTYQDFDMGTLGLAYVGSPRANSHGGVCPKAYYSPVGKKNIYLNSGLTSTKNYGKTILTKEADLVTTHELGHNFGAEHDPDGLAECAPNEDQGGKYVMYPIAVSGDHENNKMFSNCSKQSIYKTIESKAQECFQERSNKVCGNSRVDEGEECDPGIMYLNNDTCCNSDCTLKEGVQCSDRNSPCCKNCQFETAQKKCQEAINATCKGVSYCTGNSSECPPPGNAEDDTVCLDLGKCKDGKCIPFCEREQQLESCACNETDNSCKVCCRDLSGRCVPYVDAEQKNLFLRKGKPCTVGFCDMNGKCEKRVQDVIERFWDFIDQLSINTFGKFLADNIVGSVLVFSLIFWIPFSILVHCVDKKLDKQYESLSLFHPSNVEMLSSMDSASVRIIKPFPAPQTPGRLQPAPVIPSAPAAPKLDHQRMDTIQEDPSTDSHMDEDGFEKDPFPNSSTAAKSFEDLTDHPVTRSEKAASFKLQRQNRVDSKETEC

Structure (SMILES): CCC[C@H]1CNC(=O)C(=O)N1C[C@@H]1CCCN1C[C@H](Cc1ccc(O)cc1)N1C[C@H](Cc2ccc(O)cc2)N(CC23CC4CC(CC(C4)C2)C3)C(=O)C1=O
IC50 [1]: > 100 µM
IC50 [2]: 10 µM

Structure (SMILES): CCC[C@H]1CNC(=O)C(=O)N1C[C@@H]1CCCN1C[C@H](Cc1ccc(O)cc1)N1C[C@H](Cc2ccc(O)cc2)N(CC2CCCC2)C(=O)C1=O
IC50 [1]: > 100 µM
IC50 [2]: 35 µM

Structure (SMILES): CCCC[C@H]1CN([C@@H](Cc2ccc(O)cc2)CN2CCC[C@H]2CN2C(=O)C(=O)NC[C@@H]2CCC)C(=O)C(=O)N1CCC12CC3CC(CC(C3)C1)C2
IC50 [1]: > 100 µM
IC50 [2]: 6.5 µM

Structure (SMILES): O=C1NCC(Cc2ccccc2)N(C[C@@H]2CCCN2C[C@@H](CC2CCCCC2)N2C[C@H](Cc3ccccc3)N(CCc3ccccc3)C(=O)C2=O)C1=O (single isomer, unassigned)
inhibition [3]: 0%
inhibition [4]: 0%
inhibition [5]: 34%
inhibition [6]: 100%
inhibition [7]: 0%
inhibition [8]: 0%
inhibition [9]: 0%
inhibition [10]: 0%
inhibition (Neutrophil collagenase [11]): 0%
inhibition [12]: 0%

Structure (SMILES): O=C1NC[C@H](Cc2ccccc2)N(C[C@@H]2CCCN2C[C@H](Cc2ccccc2)N2C[C@H](Cc3ccc(O)cc3)N(CCC34CC5CC(CC(C5)C3)C4)C(=O)C2=O)C1=O
inhibition [3]: 0%
IC50 (Neutrophil collagenase [13]): > 100 µM
Activity (A549): Non-toxic
inhibition [4]: 0%
IC50 [14]: > 100 µM
inhibition [15]: 62%
inhibition [5]: 0%
Activity (HepG2): Non-toxic
inhibition [6]: 100%
inhibition [16]: 0%
IC50 [17]: > 100 µM
inhibition [7]: 0%
inhibition [8]: 0%
inhibition [9]: 0%
IC50 [1]: > 100 µM
Activity [18]: Non-toxic
inhibition [10]: 0%
Activity (MDA-MB-231): Non-toxic
inhibition (Neutrophil collagenase [11]): 0%
inhibition [12]: 44%
IC50 [2]: 11 µM
inhibition [19]: 0%
IC50 [20]: > 100 µM

Now from value to molecule:

IC50 [1]: > 100 µM
IC50 [2]: 5.7 µM
Structure (SMILES): O=C1NC[C@@H](Cc2ccc3ccccc3c2)N(C[C@@H]2CCCN2C[C@H](Cc2ccc(O)cc2)N2C[C@@H](Cc3ccc4ccccc4c3)N(CCC34CC5CC(CC(C5)C3)C4)C(=O)C2=O)C1=O

IC50 [1]: > 100 µM
IC50 [2]: 7.9 µM
Structure (SMILES): CCC[C@H]1CNC(=O)C(=O)N1C[C@@H]1CCCN1C[C@H](Cc1ccc(O)cc1)N1C[C@@H](Cc2ccc3ccccc3c2)N(CCC23CC4CC(CC(C4)C2)C3)C(=O)C1=O

IC50 [1]: > 100 µM
IC50 [2]: 8.4 µM
Structure (SMILES): O=C1NC[C@@H](Cc2ccc3ccccc3c2)N(C[C@@H]2CCCN2C[C@H](Cc2ccc(O)cc2)N2C[C@H](Cc3ccc4ccccc4c3)N(CCC34CC5CC(CC(C5)C3)C4)C(=O)C2=O)C1=O
